Source: ChEMBL document CHEMBL1144397, “Structure-based design: synthesis and biological evaluation of a series of novel cycloamide-derived HIV-1 protease inhibitors” (J Med Chem, 2005)
One block for each compound: values may come before it.

Columns and labels:
MT2 [1] = assay: (§1) Compound tested for the inhibition of HIV-induced cytopathogenicity in MT-2 cells; assay type: functional, cell-based; conditions: Homo sapiens
Summary of the method: (§2)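 MT-2 cells (2 × 10^3/well) infected with 100 TCID50s of HIV-1LAI in presence of various agent concentrations; 37 °C for 7 days. Viability read by MTT (7.5 mg/mL in PBS), 2 h at 37 °C, formazan dissolved in acidified 2-propanol with 4% Triton X-100, OD 570 nm. IC50/IC75 from inhibition of cytopathogenicity; duplicate assays, mean of two or three.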

MT2 [2] = assay: as §1; assay type: functional; conditions: Homo sapiens; summary of the method: as §2
[3] = target: Human immunodeficiency virus type 1 protease (Human immunodeficiency virus 1, UniProt Q72874); assay: Inhibitory activity against human immunodeficiency virus 1 protease

- IC50 (MT2 [1]): 12 nM
Structure (SMILES): CC(C)(C)NC(=O)[C@@H]1C[C@@H]2CCCC[C@@H]2CN1C[C@@H](O)[C@H](Cc1ccccc1)NC(=O)[C@H](CC(N)=O)NC(=O)c1ccc2ccccc2n1
- IC75 (MT2 [2]): 47 nM

Structure (SMILES): CC(C)CN(C[C@@H](O)[C@H](Cc1ccccc1)NC(=O)O[C@H]1CCOC1)S(=O)(=O)c1ccc(N)cc1
- IC50 (MT2 [1]): 28 nM
- IC75 (MT2 [2]): 79 nM

Structure (SMILES): C=CCCCCC(NC(=O)c1cccc(O)c1OCCC=C)C(O)CN(CC(C)C)S(=O)(=O)c1ccc2c(c1)OCO2 (configuration not stated)
- Ki [3]: 20 nM

Structure (SMILES): COc1ccc(S(=O)(=O)N(CC(C)C)CC(O)C2CCCCCCCOc3c(O)cccc3C(=O)N2)cc1 (configuration not stated)
- Ki [3]: 1 nM

Structure (SMILES): CC(C)CN(CC(O)C1CCCCCCCCOc2c(O)cccc2C(=O)N1)S(=O)(=O)c1ccc2c(c1)OCO2 (configuration not stated)
- Ki [3]: 3 nM
- IC50 (MT2 [1]): > 1000 nM
- IC75 (MT2 [2]): > 1000 nM

Structure (SMILES): C=CCCCCC(NC(=O)c1cccc(O)c1OCC=C)C(O)CN(CC(C)C)S(=O)(=O)c1ccc(OC)cc1 (configuration not stated)
- Ki [3]: 12 nM

Structure (SMILES): C=CCCCCC(NC(=O)c1cccc(O)c1OCCC=C)C(O)CN(CC(C)C)S(=O)(=O)c1ccc(OC)cc1 (configuration not stated)
- Ki [3]: 2 nM
- IC50 (MT2 [1]): > 1000 nM
- IC75 (MT2 [2]): > 1000 nM

Structure (SMILES): COc1ccc(S(=O)(=O)N(CC(C)C)CC(O)C2CCCCCCCCOc3c(O)cccc3C(=O)N2)cc1 (configuration not stated)
- Ki [3]: 0.7 nM
- IC50 (MT2 [1]): 300 nM
- IC75 (MT2 [2]): 740 nM

Structure (SMILES): COc1ccc(S(=O)(=O)N(CC(C)C)CC(O)C2CCCCCCCCCOc3c(O)cccc3C(=O)N2)cc1 (configuration not stated)
- Ki [3]: 2 nM
- IC50 (MT2 [1]): 560 nM
- IC75 (MT2 [2]): > 1000 nM

Structure (SMILES): CCCCCCCC(NC(=O)c1cccc(O)c1O)C(O)CN(CC(C)C)S(=O)(=O)c1ccc(OC)cc1 (configuration not stated)
- Ki [3]: 270 nM

Structure (SMILES): C=CCCCCC(NC(=O)c1cccc(O)c1OCCCC=C)C(O)CN(CC(C)C)S(=O)(=O)c1ccc(OC)cc1 (configuration not stated)
- Ki [3]: 9 nM

- Ki [3]: 2 nM
Structure (SMILES): COc1ccc(S(=O)(=O)N(CC(C)C)CC(O)C2CCCC/C=C\COc3c(O)cccc3C(=O)N2)cc1 (configuration not stated)
